# Source: ChEMBL document CHEMBL1132480, “Synthesis, acid-base behavior, and binding properties of 6-modified myo-inositol 1,4,5-tris(phosphate)s” (J Med Chem, 1999)
# pIC50: −log10 of the molar value.
# Experiments:
# [1] = Equilibrium constant (K3) of the compound.; format: ADME
# Method in brief: (§1)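 Stepwise macroscopic protonation constants measured over pH 2.5–10, where each phosphate has one titratable proton. Observed NMR chemical shifts were treated as weighted averages of the shifts of the protonated and deprotonated species.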
# [2] = molecular target: Inositol 1,4,5-trisphosphate-gated calcium channel ITPR3 (Bos taurus, UniProt Q8WN95); experiment: Binding affinity against Inositol 1,4,5-trisphosphate receptor on bovine adrenal cortex microsomes.
# [3] = Equilibrium constant (K1) of the compound.; format: ADME; method in brief: as §1
# [4] = Equilibrium constant (K2) of the compound.; format: ADME; method in brief: as §1
# [5] = Equilibrium constant (K4) of the compound.; format: ADME; method in brief: as §1
# Chain of Inositol 1,4,5-trisphosphate-gated calcium channel ITPR3 (Q8WN95 whole entry): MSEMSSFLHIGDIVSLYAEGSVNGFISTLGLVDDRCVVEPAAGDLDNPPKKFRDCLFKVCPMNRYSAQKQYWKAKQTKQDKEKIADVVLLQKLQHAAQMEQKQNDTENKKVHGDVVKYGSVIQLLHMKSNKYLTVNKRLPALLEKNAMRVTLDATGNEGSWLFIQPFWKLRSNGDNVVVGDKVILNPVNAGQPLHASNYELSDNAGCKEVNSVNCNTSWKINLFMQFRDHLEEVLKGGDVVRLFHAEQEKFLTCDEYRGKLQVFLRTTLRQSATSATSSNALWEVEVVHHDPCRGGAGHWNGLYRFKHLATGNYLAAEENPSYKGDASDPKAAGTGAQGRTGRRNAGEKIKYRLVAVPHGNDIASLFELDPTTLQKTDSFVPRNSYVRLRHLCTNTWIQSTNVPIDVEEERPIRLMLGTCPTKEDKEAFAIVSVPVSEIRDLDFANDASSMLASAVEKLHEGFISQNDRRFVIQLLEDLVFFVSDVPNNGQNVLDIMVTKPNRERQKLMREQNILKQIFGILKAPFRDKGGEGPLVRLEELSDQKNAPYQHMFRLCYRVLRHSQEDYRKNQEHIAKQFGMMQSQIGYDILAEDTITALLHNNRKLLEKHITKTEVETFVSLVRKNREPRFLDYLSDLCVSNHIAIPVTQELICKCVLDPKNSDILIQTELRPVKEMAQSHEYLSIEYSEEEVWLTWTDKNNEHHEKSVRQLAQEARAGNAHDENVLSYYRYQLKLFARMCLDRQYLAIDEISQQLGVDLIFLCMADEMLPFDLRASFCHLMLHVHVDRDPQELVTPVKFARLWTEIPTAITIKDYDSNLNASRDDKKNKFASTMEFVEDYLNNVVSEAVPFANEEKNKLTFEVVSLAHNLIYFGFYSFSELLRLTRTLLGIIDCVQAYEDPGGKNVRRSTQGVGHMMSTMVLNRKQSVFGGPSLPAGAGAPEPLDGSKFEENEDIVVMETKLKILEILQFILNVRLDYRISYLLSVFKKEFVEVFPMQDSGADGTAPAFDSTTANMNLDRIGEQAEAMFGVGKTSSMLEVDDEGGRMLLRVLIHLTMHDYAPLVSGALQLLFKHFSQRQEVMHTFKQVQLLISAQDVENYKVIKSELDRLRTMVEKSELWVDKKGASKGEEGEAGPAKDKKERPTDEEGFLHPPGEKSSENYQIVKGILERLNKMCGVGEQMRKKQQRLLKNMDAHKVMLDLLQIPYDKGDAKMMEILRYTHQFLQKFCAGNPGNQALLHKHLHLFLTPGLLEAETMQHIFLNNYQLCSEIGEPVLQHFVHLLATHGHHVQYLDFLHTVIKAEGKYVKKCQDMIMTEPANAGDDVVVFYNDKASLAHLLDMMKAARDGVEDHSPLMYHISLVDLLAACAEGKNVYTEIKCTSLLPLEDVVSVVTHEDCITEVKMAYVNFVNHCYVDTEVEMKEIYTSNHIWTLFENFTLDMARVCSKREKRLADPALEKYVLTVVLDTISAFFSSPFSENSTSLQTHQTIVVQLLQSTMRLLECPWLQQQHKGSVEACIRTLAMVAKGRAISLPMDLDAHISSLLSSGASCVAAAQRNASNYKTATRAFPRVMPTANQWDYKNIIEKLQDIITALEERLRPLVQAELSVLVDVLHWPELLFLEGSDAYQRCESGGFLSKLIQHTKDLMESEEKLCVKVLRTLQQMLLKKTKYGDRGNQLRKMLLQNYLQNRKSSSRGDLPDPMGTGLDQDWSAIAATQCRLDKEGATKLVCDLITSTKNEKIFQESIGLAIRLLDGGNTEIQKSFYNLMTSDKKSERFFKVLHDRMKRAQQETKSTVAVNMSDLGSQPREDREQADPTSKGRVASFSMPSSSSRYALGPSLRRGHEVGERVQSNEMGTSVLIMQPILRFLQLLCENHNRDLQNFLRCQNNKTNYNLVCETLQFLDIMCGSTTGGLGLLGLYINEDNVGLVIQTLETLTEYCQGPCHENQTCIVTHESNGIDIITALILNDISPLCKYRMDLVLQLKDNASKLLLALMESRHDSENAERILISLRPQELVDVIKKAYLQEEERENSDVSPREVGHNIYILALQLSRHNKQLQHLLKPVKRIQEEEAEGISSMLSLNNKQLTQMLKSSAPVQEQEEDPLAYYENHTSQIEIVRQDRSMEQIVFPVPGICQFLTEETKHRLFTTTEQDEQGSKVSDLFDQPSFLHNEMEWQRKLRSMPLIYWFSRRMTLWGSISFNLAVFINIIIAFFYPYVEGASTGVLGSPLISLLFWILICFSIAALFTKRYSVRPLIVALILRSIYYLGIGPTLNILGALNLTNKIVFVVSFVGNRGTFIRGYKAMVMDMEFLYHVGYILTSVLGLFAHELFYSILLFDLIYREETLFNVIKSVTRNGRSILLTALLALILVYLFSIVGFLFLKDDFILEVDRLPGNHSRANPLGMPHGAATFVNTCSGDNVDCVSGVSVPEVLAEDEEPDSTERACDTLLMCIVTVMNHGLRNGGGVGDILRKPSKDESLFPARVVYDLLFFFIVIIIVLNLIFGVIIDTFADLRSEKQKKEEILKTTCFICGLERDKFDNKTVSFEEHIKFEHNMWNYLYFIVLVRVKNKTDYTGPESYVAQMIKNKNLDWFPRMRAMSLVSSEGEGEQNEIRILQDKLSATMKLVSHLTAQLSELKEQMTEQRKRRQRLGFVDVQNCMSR
SMILES,Log K3 [1],pIC50 [2],Log K1 [3],Log K2 [4],Log K4 [5]
O=P(O)(O)O[C@@H]1[C@@H](O)[C@@H](O)[C@@H](OP(=O)(O)O)C[C@H]1OP(=O)(O)O,5.53,6.00,8.3,6.65,
N[C@@H]1[C@@H](OP(=O)(O)O)[C@H](OP(=O)(O)O)[C@@H](O)[C@@H](O)[C@H]1OP(=O)(O)O,5.58,5.30,10.69,7.35,4.62
O=P(O)(O)O[C@@H]1[C@H](O)[C@H](O)[C@@H](OP(=O)(O)O)[C@H](OP(=O)(O)O)[C@H]1F,5.56,5.70,8.76,6.64,
O=P(O)(O)O[C@@H]1CC[C@@H](OP(=O)(O)O)[C@H](OP(=O)(O)O)C1,,5.41,,,
O=P(O)(O)O[C@@H]1[C@H](O)[C@H](O)[C@@H](OP(=O)(O)O)[C@H](OP(=O)(O)O)[C@@H]1O,5.4,,8.01,6.39,
"O=P(O)(O)O[C@@H]1[C@H](O)[C@H](O)[C@@H](OP(=O)(O)O)[C@H](OP(=O)(O)O)[C@H]1O [INS(1,4,5)P3]",5.31,,7.85,6.4,
